Reference: ChEMBL document CHEMBL1152300, “Ligand specificity of constitutive androstane receptor as probed by induced-fit docking and mutagenesis” (J Med Chem, 2008)

Assays:
Type in all cases: cell-based
[1] = target: Nuclear receptor subfamily 1 group I member 3 (Mus musculus, UniProt O35627, I252L); assay: Enhancement of steroid receptor coactivator 1 binding to mouse CAR I252L mutant […] at 1 uM by yeast two-hybrid assay
Method in brief: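 Yeast two-hybrid assay. Yeast co-expressing wild-type or mutant mouse CAR LBD and the SRC-1 partner were selected on SD plates lacking leucine and tryptophan. Random colonies were pooled and amplified, then treated with DMSO or test chemical for 3.5 h. β-galactosidase activity was normalized to cell density and set relative to wild-type mCAR + SRC-1 with DMSO (=100). Mean ± standard deviation of two determinations, each in triplicate.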

[2] = target: Nuclear receptor subfamily 1 group I member 3 (Mus musculus, UniProt O35627, F171A); assay: Effect on nuclear co-repressor receptor binding to mouse CAR F171A mutant […] at 1 uM by yeast two-hybrid assay
Chain of Nuclear receptor subfamily 1 group I member 3 (Mus musculus, UniProt O35627, F171A) (O35627 whole entry F171A, the tested form may be a part): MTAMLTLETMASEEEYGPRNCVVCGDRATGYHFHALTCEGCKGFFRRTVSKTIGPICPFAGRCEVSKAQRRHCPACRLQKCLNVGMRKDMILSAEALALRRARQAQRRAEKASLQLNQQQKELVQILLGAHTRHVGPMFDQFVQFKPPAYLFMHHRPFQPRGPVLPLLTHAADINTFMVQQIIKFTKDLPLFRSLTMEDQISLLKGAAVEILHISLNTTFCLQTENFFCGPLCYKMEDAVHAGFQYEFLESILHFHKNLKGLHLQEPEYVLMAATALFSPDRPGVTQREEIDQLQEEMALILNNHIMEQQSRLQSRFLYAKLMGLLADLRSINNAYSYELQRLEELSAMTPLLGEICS
Method in brief: (§1)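 Yeast expressing wild-type or mutant mouse CAR LBD plus NCoR, selected on SD plates lacking leucine and tryptophan. Pooled colonies treated with DMSO or compound for 3.5 h. β-Galactosidase activity normalized to cell density. Reference is 10 µM androstenol (=100). Mean ± SD of two independent determinations, each in triplicate.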

[3] = target: Nuclear receptor subfamily 1 group I member 3 (Mus musculus, UniProt O35627, Y336A); assay: Effect on nuclear co-repressor receptor binding to mouse CAR Y336A mutant […] at 1 uM by yeast two-hybrid assay; conditions: read-out: Activity; method in brief: as §1
Chain of Nuclear receptor subfamily 1 group I member 3 (Mus musculus, UniProt O35627, Y336A) (O35627 whole entry Y336A): as the sequence (O35627 whole entry F171A, the tested form may be a part) above, with A171F, Y336A counted along it

[4] = target: Nuclear receptor subfamily 1 group I member 3 (Mus musculus, UniProt O35627, T350M); assay: Decrease in nuclear co-repressor receptor binding to mouse CAR T350M mutant […] at 2 uM by yeast two-hybrid assay; conditions: read-out: Activity
Chain of Nuclear receptor subfamily 1 group I member 3 (Mus musculus, UniProt O35627, T350M) (O35627 whole entry T350M, the tested form may be a part): as the sequence (O35627 whole entry F171A, the tested form may be a part) above, with A171F, T350M counted along it
Method in brief: (§2)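 Yeast two-hybrid: yeast expressing wild-type or mutant mouse CAR LBD plus SRC-1 or NCoR, selected on SD medium lacking Leu and Trp. Pooled colonies treated with DMSO or test chemical for 3.5 h. β-Galactosidase normalized to cell density. SRC-1 reference: wild-type + DMSO = 100. NCoR reference: 10 µM androstenol = 100. Mean ± SD, two independent determinations, each in triplicate.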

[5] = target: Nuclear receptor subfamily 1 group I member 3 (Mus musculus, UniProt O35627, L253F); assay: Decrease in mouse CAR L253F mutant activation expressed in HEK293 cells at 2 uM by mammalian one-hybrid assay; conditions: read-out: Activity
Chain of Nuclear receptor subfamily 1 group I member 3 (Mus musculus, UniProt O35627, L253F) (O35627 whole entry L253F, the tested form may be a part): as the sequence (O35627 whole entry F171A, the tested form may be a part) above, with A171F, L253F counted along it
Method in brief: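 GAL4-DBD fused to mouse CAR LBD (residues 118-358), wild-type or point mutant, cotransfected with UASx4-tk-luc reporter and pCMVβ into HEK293 cells. Cells were exposed to final 1 µM, 2 µM or 10 µM test chemical, or 0.1% v/v DMSO, for 24 h after transfection. Luciferase was normalized to β-galactosidase and set against empty GAL4 vector (=1.0). Mean ± standard deviation, three independent experiments.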

[6] = target: Nuclear receptor subfamily 1 group I member 3 (Mus musculus, UniProt O35627, L212A); assay: Enhancement of steroid receptor co-activator 1 binding to mouse CAR L212A mutant […] at 2 uM by yeast two-hybrid assay; method in brief: as §2
Chain of Nuclear receptor subfamily 1 group I member 3 (Mus musculus, UniProt O35627, L212A) (O35627 whole entry L212A): as the sequence (O35627 whole entry F171A, the tested form may be a part) above, with A171F, L212A counted along it

[7] = target: Nuclear receptor subfamily 1 group I member 3 (Mus musculus, UniProt O35627, N175A); assay: Enhancement of steroid receptor co-activator 1 binding to mouse CAR N175A mutant […] at 2 uM by yeast two-hybrid assay; method in brief: as §2
Chain of Nuclear receptor subfamily 1 group I member 3 (Mus musculus, UniProt O35627, N175A) (O35627 whole entry N175A): as the sequence (O35627 whole entry F171A, the tested form may be a part) above, with A171F, N175A counted along it

Chain of Nuclear receptor subfamily 1 group I member 3 (Mus musculus, UniProt O35627, I252L) (O35627 whole entry I252L, the tested form may be a part): as the sequence (O35627 whole entry F171A, the tested form may be a part) above, with A171F, I252L counted along it

| SMILES | Activity [1] | Activity [2] [%] | activity at 1 µM [3] [%] | inhibition at 2 µM [4] [%] | inhibition at 2 µM [5] [%] | Activity [6] | Activity [7] |
| --- | --- | --- | --- | --- | --- | --- | --- |
| Clc1cnc(Oc2ccc(Oc3ncc(Cl)cc3Cl)cc2)c(Cl)c1 | >= 50% | < 50 | < 50 |  |  |  |  |
| Clc1ccccc1C(c1ccccc1)(c1ccccc1)n1ccnc1 [CLOTRIMAZOLE] |  |  |  | ≥ 50 | 50 | >= 50% | >= 50% |
